Sampled rows, rich in hits. Any-hit rate of the full collection: about 2.3%.
PLAP activator: activates human placental alkaline phosphatase. 96,000 compounds, 1.2% hits. purified PLAP enzyme, luminescent substrate read-out; active compounds read high. P05187. activation fold at 20 µM; in the data active = activation fold above about 2
HePTP inhibitor: inhibitors of human HePTP phosphatase; inhibition, % at 20 µM; AID 521; 110,000 compounds, 0.64% hits; recombinant HePTP phosphatase activity, OD absorbance; in the data active = inhibition above about 50%;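 note: plate controls were vehicle for no effect and reference inhibitor for full effect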
Target sequence (P35236 whole entry, looked up): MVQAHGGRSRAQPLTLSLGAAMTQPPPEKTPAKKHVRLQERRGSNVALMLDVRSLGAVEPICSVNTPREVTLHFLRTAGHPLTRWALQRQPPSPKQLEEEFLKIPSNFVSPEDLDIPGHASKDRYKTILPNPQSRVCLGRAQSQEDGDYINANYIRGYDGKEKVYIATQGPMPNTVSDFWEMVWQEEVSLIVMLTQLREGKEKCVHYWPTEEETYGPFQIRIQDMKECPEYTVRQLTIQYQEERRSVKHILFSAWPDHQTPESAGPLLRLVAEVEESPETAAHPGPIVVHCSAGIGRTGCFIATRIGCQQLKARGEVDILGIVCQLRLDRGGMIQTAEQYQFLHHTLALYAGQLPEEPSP
AP complement: orthogonal test for alternative complement pathway inhibitors. 62,000 compounds, 0.08% hits. Human serum alternative complement pathway, LPS-coated ELISA, C3 deposition; tested in compound mixtures. inhibition, % at 5 µM;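 active = inhibition above 30% in each of the two pooled mixtures holding the compound, so the lower value exceeds 30%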;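 note: 0% = serum in Mg-EGTA without compound and 100% = EDTA serum blank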
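Test system: human serum alternative complement pathway, C3 deposition on LPS-coated wells; also added: Plate-bound LPS; doses: 5 µM per compound in ten-compound mixtures; schedule: 1 h at 37 °C; detection: Anti-C3 ELISA, OD 450 nm; evaluation: percent inhibition of C3 deposition onto LPS; repeats: two pool placements per compound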
tolC growth inh: growth inhibitors of E. coli BW25113 tolC mutant; OD615; growth inhibition, % at 10 µM (by protocol); 65,000 compounds, 2.2% hits;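 active = growth inhibition at or above a cutoff equal to the mean over every tested compound plus 3 SD, cut at about 60% in these data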;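 note: growth measured after 20 h incubation at 37 °C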
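Test system – E. coli BW25113 ΔtolC::kan, tolC deletion mutant strain · Detection – OD at 615 nm · Buffer or medium – LB with kanamycin 50 µg/mL · Times – 20 h compound exposure of bacteria at 37 °C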
Ecoli WT expand: E. coli BW25113 growth inhibition, expanded screen | OD600 absorbance | growth inhibition, % at 100 µM | 98,000 compounds, 0.15% hits | AID 710;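 active = growth inhibition above about 50% at one test dose, limit read from the data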;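 note: growth measured after 20 h incubation at 37 °C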
* = called active by the depositor; / = no result given; ! = not confirmed by another sample.

SMILES	PLAP activator	HePTP inhibitor	AP complement	tolC growth inh	Ecoli WT expand
CCOC(=O)C(Sc1n[nH]c(N)n1)c1ccccc1 (centres undefined)	1.3	/	/	/	5
CCn1c2ccccc2c2nnc(SC)nc21	/	-4	/	/	/
CCOC(=O)CSc1nc2sc3c(c2c(=O)n1-c1ccc(OC)cc1)CCc1ccccc1-3	/	-8	/	/	/
CCCN(CCC)S(=O)(=O)c1ccc(C(=O)Nc2nnc(-c3cccc(OC)c3)o2)cc1	/	7	1	100*	/
CCc1ccc(S(=O)(=O)Nc2ccc(NC(C)=O)cc2)cc1	/	103*	/	/	/
COc1ccc(NC(=S)NNC(=O)OC(C)(C)C)cc1OC	2.5*	/	/	/	5
O=C(CC(=O)c1ccccc1O)c1ccc(Br)cc1	/	-4	/	/	/
CCOC(=O)N1CCC(NC(=O)CC(NS(=O)(=O)c2ccc(Cl)cc2)c2ccco2)CC1 (centres undefined)	1.3	14	12	24	-3
Clc1ccccc1CN(Cc1ccccc1)c1ncnc2nc[nH]c12	1.7	12	11	23	-2
Cc1cccc(-c2nc3ccccc3[nH]2)c1	/	-5	/	/	/
CC(=O)C1C(c2ccccc2F)c2c(noc2C)CC1(C)O (centres undefined)	/	-1	/	/	/
O=C(Nc1ccc2nc(-c3cccs3)[nH]c2c1)c1ccco1	/	4	8	90*	-2
O=[N+]([O-])c1ccc(Cl)c(/C=N/N2CCN(Cc3cccc4ccccc34)CC2)c1	/	-3	/	/	/
COc1ccc(OC)c(NC(=S)NC(NC(=O)c2ccccc2Cl)C(Cl)(Cl)Cl)c1 (centres undefined)	/	104*	/	/	/
CCOC(=O)C1CCN(Cc2ccc(Cl)c(Cl)c2)CC1	2*	/	/	/	3
Cc1nc(Nc2nc(O)cc(=O)[nH]2)nc2c(C)cccc12	/	103*	/	/	/
CC(=O)N1CCN(c2nnnn2-c2ccccc2)CC1	0.8	/	/	/	1
N=c1c2c(-c3ccccc3)c(-c3ccccc3)n(Cc3ccco3)c2ncn1Cc1ccco1	1.2	8	4	64*	18
O=C(/C=C/c1ccccc1)NNC(=O)c1cccnc1	2*	-13	/	/	3
CCN(CC)CCCCOc1ccc(OC)cc1	/	-16	/	/	/
CN1C(=O)c2ccccc2Sc2ccc(NC(=O)NC3CC3)cc21	1.3	-4	6	-4	1
O=C(CSCC(=O)Nc1ccc2ccccc2c1)Nc1ccc(F)cc1	/	-1	/	/	/
CN(C)/C=N/n1cnc2scc(-c3ccc(Cl)cc3)c2c1=O	/	5	/	/	/
CSc1nc2ccc(NC(=O)c3ccc([N+](=O)[O-])o3)cc2s1	/	-8	/	/	/
COc1ccc(C(=S)N2CCCC2)c(OC)c1	/	94*	/	/	/
SMILES	PLAP activator	HePTP inhibitor	AP complement	tolC growth inh	Ecoli WT expand
NC(=O)N=Nc1c(O)[nH]c2ccccc12	/	-6	/	/	/
Cc1cc(F)ccc1S(=O)(=O)Nc1ccccc1C(=O)Nc1ncn[nH]1	2.9*	7	20	18	8
CSc1nnc2n(-c3ccccc3)c(=O)c3c4c(sc3n12)CCCCC4	/	2	/	/	/
O=C1C2CCCC1C(c1ccc3c(c1)OCO3)NC2c1ccc2c(c1)OCO2 (centres undefined)	/	9	/	/	/
Nc1cccc(-c2nnc(-c3ccccc3)o2)c1	/	-12	/	/	/
COc1cccc(N2C(=O)CC(N3CCN(C(c4ccccc4)c4ccccc4)CC3)C2=O)c1 (centres undefined)	/	-30	/	/	/
CSc1nc(N2CCOCC2)c2c3c(sc2n1)CCCC3	1	15	16	96*	-2
CC(C)(C)OC(=O)N1CCC[C@H]1c1nnc(SCc2c(Cl)cccc2Cl)o1	1.7	-3	-2	79*	5
COc1ccc(S(=O)(=O)NNC(=O)c2cc3cc4ccccc4nc3s2)cc1	2*	/	/	/	2
CCn1c2ccccc2c2cc(CNCCc3cccc(F)c3)ccc21	/	2	/	/	/
COc1ccccc1N1CCN(C(=O)c2cc(-c3ccc(Cl)cc3)on2)CC1	1	-3	6	54	-5
C=CCn1c(SCc2nc3ccccc3[nH]2)nnc1-c1ccccn1	2*	-7	8	7	2
CC(=O)Oc1ccc(/C=c2/sc3nc4c(C)c(C)ccc4n3c2=O)cc1	/	0	/	/	/
CCOC(=O)c1c(N)sc2c(OC)c(Br)ccc12	1.1	3	11	100*	4
Cc1ccccc1COc1ccc(/C(O)=C2/C(=O)C(=O)N(CCCn3ccnc3)C2c2ccco2)cc1 (centres undefined)	2.6*	5	/	6	/
Cc1cccn2c(=O)c(/C=C3\SC(=S)N(Cc4ccco4)C3=O)c(NCCCn3ccnc3)nc12	/	62*	/	/	/
O=C(Nc1ccccc1)c1ccc(NC2CCCCC2)c(S(=O)(=O)N2CCOCC2)c1	2.1*	/	/	/	-5
CCCc1nc2oc3cc(OC)ccc3c(=O)c2c(=O)n1Cc1ccco1	1.1	10	10	61*	-10
COCCCNC(=O)C(=O)Nc1ccc(Cl)c(C(F)(F)F)c1	/	1	/	/	/
CC1CCCN(C(C(=O)Nc2ccc3c(c2)OCO3)c2ccccc2)C1 (centres undefined)	2*	8	14	9	16
COc1ccccc1N(CC(=O)Nc1cccnc1)S(=O)(=O)c1ccccc1	1	/	/	/	-1
Cc1[nH]c2ccccc2c1NC(=O)CN1CCN(c2cccc(C(F)(F)F)c2)CC1	1.7	-4	4	75*	6
O=C(NC(NC(=S)Nc1ccc(Cl)c(Cl)c1)C(Cl)(Cl)Cl)c1cccc([N+](=O)[O-])c1 (centres undefined)	/	104*	/	/	/
O=C(Nc1ccc2oc(Cc3ccc(Cl)cc3)nc2c1)c1cccnc1	1.3	11	12	69*	-15
COc1ccc(-n2c(COc3ccccc3)nnc2SCc2ccc(C#N)cc2)cc1	1	16	9	63*	-29
O=C(NNC(=S)Nc1ccccc1)c1cccnc1	/	-21	/	/	/
Clc1ccc(-n2ncc3c(NCc4ccco4)ncnc32)cc1	/	7	/	2	-11
Nc1ccc(O)c2c1C(=O)c1c(N)ccc(O)c1C2=O	/	8	/	/	/
Cc1cccc(NC(c2ccc(O)cc2)c2ccc3ccc(C)nc3c2O)n1 (centres undefined)	2.8*	/	/	/	13
Cc1nc2ncnn2c(N2CCN(C(c3ccccc3)c3ccccc3)CC2)c1C	1.6	2	-7	62*	6

High-throughput results deposited in PubChem by several laboratories.
